According to ChEMBL document CHEMBL5674890, “Selective inhibition of CBP/p300 HAT by A-485 results in suppression of lipogenesis and hepatic gluconeogenesis” (Cell Death Dis, 2020):
Active and inactive are the calls of the source. The rule behind the calls is not given here.

What was measured:
[1] = tested on: Mus musculus; test: Inhibition of lipogenesis in C57BL/6 mouse supplemented with high-fat diet assessed as decrease in FASN mRNA expression at 20 mg/kg/day, ip administered for 1 week measured by RT-qPCR assay; assay type: functional, organism-based; settings: time 1.0 weeks
Summary of the method: (§1)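 Male C57BL/6 mice were fed high-fat diet for 14 weeks from 5 weeks of age, then injected ip with 20 mg·kg−1·day−1 for 7 days or given vehicle. Epididymal and inguinal WAT were weighed, examined by H&E, and analysed. Transcripts were measured by Trizol/SYBR Green RT-qPCR; proteins by western blot. n = 5–9; mean ± SEM.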

[2] = tested on: Mus musculus; test: Inhibition of lipogenesis in C57BL/6 mouse supplemented with normal chow diet assessed as decrease in FAS protein expression at 20 mg/kg/day, ip administered for 1 week measured by western blot analysis; assay type: functional, organism-based; settings: time 1.0 weeks
Summary of the method: (§2)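 Eight-week-old male C57BL/6 mice on normal chow were given 20 mg·kg−1·day−1 ip daily for 7 days or vehicle. Epididymal WAT was collected. Lipogenic, adipogenic and fatty-acid-oxidation transcripts were quantified by Trizol extraction and SYBR Green RT-qPCR. FAS, ACC, PPARγ and C/EBPα protein were assessed by western blot. n = 5–9; mean ± SEM.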

[3] = tested on: Mus musculus; test: Anti-obesity activity in 6 hrs fasted C57BL/6 mouse supplemented with normal chow diet assessed as effect on insulin sensitivity at 20 mg/kg/day, ip administered for 1 week measured by insulin tolerance test; assay type: functional, organism-based; settings: time 1.0 weeks
Summary of the method: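 Insulin tolerance test in normal-chow male C57BL/6 mice (8 weeks), after 7 days of ip dosing at 20 mg·kg−1·day−1. 6 h fast, then insulin 0.75 UI/kg body weight ip; blood glucose followed. Mean ± SEM, n = 5–9.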

[4] = tested on: Mus musculus; test: Inhibition of hepatic lipogenesis in C57BL/6 mouse supplemented with normal chow diet assessed as decrease in FAS protein expression at 20 mg/kg/day, ip administered for 1 week measured by western blot analysis; assay type: functional, organism-based; settings: time 1.0 weeks
Summary of the method: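 Normal-chow male C57BL/6 mice, 8 weeks old, were injected ip at 20 mg·kg−1·day−1 daily for 7 days or given vehicle. Liver tissue was homogenized in lysis buffer, and FAS and ChREBP protein were assessed by western blot. n = 5–9.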

[5] = tested on: Mus musculus; test: Inhibition of lipogenesis in C57BL/6 mouse supplemented with normal chow diet assessed as decrease in FABP4 mRNA expression at 20 mg/kg/day, ip administered for 1 week measured measured by RT-qPCR assay; assay type: functional, organism-based; settings: time 1.0 weeks; summary of the method: as §2
[6] = tested on: Hepatocyte; test: Inhibition of lipogenesis in mouse primary hepatocytes assessed as decrease in FASN mRNA expression at 3 uM in presence of 100 nM insulin and 5 to 25 mM glucose measured after 18 hrs by RT-qPCR assay; assay type: functional, cell-based
Summary of the method: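 Primary hepatocytes isolated from C57BL/6 mice by two-step perfusion. Cells incubated 18 h with 3 μM inhibitor, with 0 or 100 nM insulin and 5 or 25 mM glucose. Transcripts quantified by SYBR Green RT-qPCR after Trizol RNA extraction; proteins by western blot of lysates. Mean ± SEM.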

[7] = tested on: Hepatocyte; test: Inhibition of glucogenesis in mouse primary hepatocytes stimulated with 100 uM 8-Br-cAMP assessed as decrease in PEPCK mRNA expression at 3 uM in combination with 2 mM metformin measured by RT-qPCR assay; assay type: functional, cell-based
Summary of the method: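 Primary mouse hepatocytes given 3 μM compound with 2 mM metformin in the presence of 100 μM 8-Br-cAMP. Gluconeogenic gene mRNA measured by SYBR Green RT-qPCR. Mean ± SEM, three independent experiments.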

[8] = tested on: Mus musculus; test: Inhibition of hepatic lipogenesis in C57BL/6 mouse supplemented with normal chow diet assessed as decrease in lipid droplet at 20 mg/kg/day, ip administered for 1 week measured by Oil red O staining method; assay type: functional, organism-based; settings: time 1.0 weeks
Summary of the method: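 Eight-week-old male C57BL/6 mice on normal chow were dosed daily by ip injection at 20 mg·kg−1·day−1 for 7 days, with a vehicle group. Liver sections were stained with Oil red O to view lipid droplets.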

[9] = tested on: Mus musculus; test: Inhibition of hepatic lipogenesis in C57BL/6 mouse supplemented with normal chow diet assessed as effect on ACO mRNA expression at 20 mg/kg/day, ip administered for 1 week measured by RT-qPCR assay; assay type: functional, organism-based; settings: time 1.0 weeks
Summary of the method: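 Normal-chow male C57BL/6 mice, 8 weeks old, were injected ip at 20 mg·kg−1·day−1 daily for 7 days or given vehicle. Liver RNA was extracted with Trizol, and fatty-acid-oxidation gene transcripts were quantified by SYBR Green RT-qPCR. n = 5–9; mean ± SEM.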

[10] = tested on: Mus musculus; test: Inhibition of lipogenesis in C57BL/6 mouse supplemented with high-fat diet assessed as decrease in DGAT2 mRNA expression at 20 mg/kg/day, ip administered for 1 week measured by RT-qPCR assay; assay type: functional, organism-based; settings: time 1.0 weeks; summary of the method: as §1
[11] = tested on: Mus musculus; test: Inhibition of lipogenesis in C57BL/6 mouse supplemented with high-fat diet assessed as decrease in C/EBPalpha mRNA expression at 20 mg/kg/day, ip administered for 1 week measured measured by RT-qPCR assay; assay type: functional, organism-based; settings: time 1.0 weeks; summary of the method: as §1
[12] = tested on: Adipocyte; test: Inhibition of lipogenesis in mouse adipocytes isolated stromal vascular cells assessed as decrease in ACC protein expression measured after 24 hrs by western blot analysis; assay type: functional, cell-based
[13] = tested on: Mus musculus; test: Inhibition of lipogenesis in C57BL/6 mouse supplemented with high-fat diet assessed as decrease in LPL mRNA expression at 20 mg/kg/day, ip administered for 1 week measured measured by RT-qPCR assay; assay type: functional, organism-based; settings: time 1.0 weeks; summary of the method: as §1
[14] = tested on: Mus musculus; test: Anti-obesity activity in C57BL/6 mouse supplemented with high fat diet assessed as effect on random blood glucose at 20 mg/kg/day, ip administered for 1 week; assay type: functional, organism-based; settings: time 1.0 weeks
Summary of the method: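 Male C57BL/6 mice fed high-fat diet for 14 weeks from 5 weeks of age, then ip 20 mg·kg−1·day−1 for 7 days. Body weight, EchoMRI lean/fat mass, and random or 16 h-fasted blood glucose recorded, as the line states.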

[15] = tested on: Mus musculus; test: Inhibition of lipogenesis in C57BL/6 mouse supplemented with normal chow diet assessed as effect on ACO mRNA expression at 20 mg/kg/day, ip administered for 1 week measured by RT-qPCR assay; assay type: functional, organism-based; settings: time 1.0 weeks; summary of the method: as §2
[16] = tested on: Mus musculus; test: Inhibition of lipogenesis in C57BL/6 mouse supplemented with high-fat diet assessed as decrease in C/EBPalpha protein expression at 20 mg/kg/day, ip administered for 1 week measured measured by western blot analysis; assay type: functional, organism-based; settings: time 1.0 weeks; summary of the method: as §1
[17] = tested on: Mus musculus; test: Inhibition of lipogenesis in C57BL/6 mouse supplemented with high-fat diet assessed as decrease in PPARgamma mRNA expression at 20 mg/kg/day, ip administered for 1 week measured measured by RT-qPCR assay; assay type: functional, organism-based; settings: time 1.0 weeks; summary of the method: as §1
[18] = tested on: Hepatocyte; test: Inhibition of lipogenesis in mouse primary hepatocytes assessed as decrease in FAS protein expression at 3 uM in presence of 100 nM insulin and 5 to 25 mM glucose measured after 18 hrs by western blot analysis; assay type: functional, cell-based
[19] = tested on: Hepatocyte; test: Inhibition of glucogenesis in mouse primary hepatocytes stimulated with 100 uM 8-Br-cAMP assessed as decrease in FBP mRNA expression at 3 uM measured after 8 hrs by RT-qPCR assay
[20] = tested on: Hepatocyte; test: Inhibition of glucogenesis in mouse primary hepatocytes stimulated with 100 uM 8-Br-cAMP assessed as decrease in C/EBPalpha protein expression at 3 uM measured after 12 hrs by western blot analysis; assay type: functional, cell-based
Summary of the method: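 Primary mouse hepatocytes incubated 12 h with 3 μM compound and 100 μM 8-Br-cAMP. Lysates western blotted for FOXO1, C/EBPα or PGC1α. Three independent experiments.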

In the case of CNC(=O)Nc1ccc2c(c1)CCS21OC(=O)N(CC(=O)N(Cc2ccc(F)cc2)[C@@H](C)C(F)(F)F)C1=O (stereo not given in full), the inhibition [1] is reported as “Active”, the inhibition [2] is reported as “Active” and the Activity [3] is reported as “inactive”. For the same molecule, the inhibition [4] was “Active”, the inhibition [5] was “Active” and the inhibition [6] was “Active”. The inhibition [7] was “Active”, the inhibition [8] was “Active” and the inhibition [9] was “inactive”. The inhibition [10] was “Active”, the inhibition [11] was “Active” and the inhibition [12] was “Active”. The inhibition [13] was “Active”, the Activity [14] was “inactive” and the inhibition [15] was “inactive”. For the same molecule, the inhibition [16] was “Active”, the inhibition [17] was “Active” and the inhibition [18] was “Active”. For the same molecule, the inhibition [19] was “Active” and the inhibition [20] was “Active”.
